# Data: ChEMBL document CHEMBL1944519 (Bioorg Med Chem, 2012)
# Key:
# [1] = molecular target: T1, Steryl-sulfatase (Homo sapiens) (UniProt P08842); experiment: Ratio of 17beta-3'-trifluoromethylbenzylest radiol IC50 to compound IC50 for steroid sulfatase
# T1 sequence (whole entry): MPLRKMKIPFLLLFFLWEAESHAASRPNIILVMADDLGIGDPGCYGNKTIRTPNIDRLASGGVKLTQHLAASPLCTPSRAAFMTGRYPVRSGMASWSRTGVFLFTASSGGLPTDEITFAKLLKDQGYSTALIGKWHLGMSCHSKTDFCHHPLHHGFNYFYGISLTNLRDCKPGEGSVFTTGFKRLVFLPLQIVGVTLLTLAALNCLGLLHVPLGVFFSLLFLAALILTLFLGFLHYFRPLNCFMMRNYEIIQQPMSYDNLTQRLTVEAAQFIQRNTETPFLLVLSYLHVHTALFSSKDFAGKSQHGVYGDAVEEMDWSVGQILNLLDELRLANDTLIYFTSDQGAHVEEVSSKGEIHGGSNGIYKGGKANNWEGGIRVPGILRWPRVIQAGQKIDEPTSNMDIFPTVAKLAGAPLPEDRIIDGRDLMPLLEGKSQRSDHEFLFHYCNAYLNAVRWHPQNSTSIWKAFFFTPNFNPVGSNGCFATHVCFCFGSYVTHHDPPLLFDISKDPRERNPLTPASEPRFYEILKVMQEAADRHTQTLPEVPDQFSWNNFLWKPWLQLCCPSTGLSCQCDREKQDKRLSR
# [2] = molecular target: T2, Steryl-sulfatase (Homo sapiens, UniProt P08842); experiment: Inhibition of steroid sulfatase using 4-methylumbelliferyl sulfate as substrate after 10 mins by spectrofluorimeter plate reader
# T2 sequence (P08842 whole entry): T1 sequence (whole entry)
# In short: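 Human placental STS, purified, used at 10 nM final with 200 μM 4-MUS (Km level). Assay buffer 0.1 M Tris-HCl pH 7.0, 0.01% Triton X-100, 5% DMSO, 25 °C. Inhibitor dilutions in DMSO/Tris (1:1), enzyme added last. 4-MU release read by fluorescence (ex 360, em 460) over 10 min, in triplicate. IC50 from percent activity vs log[I], fitted with a slope-factor equation plus background term.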
# [3] = molecular target: T2, Steryl-sulfatase; experiment: Mixed type inhibition of steroid sulfatase using 4-methylumbelliferyl sulfate as substrate by Lineweaver-Burk plot analysis
# In short: (§1)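 Kinetics used purified human placental STS at 10 nM final, 25 °C. Inhibitor was fixed at 75, 50 or 25 nM final (plus an inhibitor-free control) against 4-MUS from 83.3 to 500 μM final, in 0.1 M Tris-HCl pH 7.0. Initial rates (RFU/s) were measured by fluorescence in triplicate and plotted as Lineweaver–Burk. Slopes and intercepts were replotted with mixed-type equations to give Ki and αKi.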
# [4] = molecular target: T2, Steryl-sulfatase; experiment: Inhibition of steroid sulfatase using 4-methylumbelliferyl sulfate as substrate by Lineweaver-Burk plot analysis; in short: as §1
Structure (SMILES),IC50 [2],further results
C[C@]12CC[C@@H]3c4ccc(O)cc4CC[C@H]3[C@@H]1CC[C@@H]2NS(=O)(=O)c1cccc(C(F)(F)F)c1,0.023 µM,Ratio IC50 [1]: 6
Cc1ccc(S(=O)(=O)N[C@H]2CC[C@H]3[C@@H]4CCc5cc(O)ccc5[C@H]4CC[C@]23C)cc1,0.207 µM,
C[C@]12CC[C@@H]3c4ccc(O)cc4CC[C@H]3[C@@H]1CC[C@@H]2NS(=O)(=O)c1cccc(Cl)c1,0.067 µM,
C[C@]12CC[C@@H]3c4ccc(O)cc4CC[C@H]3[C@@H]1CC[C@@H]2NS(=O)(=O)c1ccc(Oc2ccccc2)cc1,0.039 µM,
CC(C)(C)c1ccc(S(=O)(=O)N[C@H]2CC[C@H]3[C@@H]4CCc5cc(O)ccc5[C@H]4CC[C@]23C)cc1,0.018 µM,
C[C@]12CC[C@@H]3c4ccc(O)cc4CC[C@H]3[C@@H]1CC[C@@H]2NS(=O)(=O)c1cccc(F)c1,0.112 µM,
C[C@]12CC[C@@H]3c4ccc(O)cc4CC[C@H]3[C@@H]1CC[C@@H]2NC(=O)c1cccc(C(F)(F)F)c1,0.749 µM,
C[C@]12CC[C@@H]3c4ccc(O)cc4CC[C@H]3[C@@H]1CC[C@@H]2NS(=O)(=O)c1ccccc1,0.343 µM,
C[C@]12CC[C@@H]3c4ccc(O)cc4CC[C@H]3[C@@H]1CC[C@@H]2NS(=O)(=O)c1ccc(-c2ccccc2)cc1,0.009 µM,
C[C@]12CC[C@@H]3c4ccc(O)cc4CC[C@H]3[C@@H]1CC[C@@H]2NS(=O)(=O)c1ccc(F)cc1,0.479 µM,
C[C@]12CC[C@@H]3c4ccc(O)cc4CC[C@H]3[C@@H]1CC[C@@H]2NS(=O)(=O)c1ccc2ccccc2c1,0.02 µM,
Cc1ccc(S(=O)(=O)O[C@H]2CC[C@H]3[C@@H]4CCc5cc(O)ccc5[C@H]4CC[C@]23C)cc1,0.293 µM,
CCCc1ccc(S(=O)(=O)N[C@H]2CC[C@H]3[C@@H]4CCc5cc(O)ccc5[C@H]4CC[C@]23C)cc1,0.044 µM,
C[C@]12CC[C@@H]3c4ccc(O)cc4CC[C@H]3[C@@H]1CC[C@@H]2NS(=O)(=O)c1ccccc1Br,0.493 µM,
C[C@]12CC[C@@H]3c4ccc(O)cc4CC[C@H]3[C@@H]1CC[C@@H]2NS(=O)(=O)Cc1ccccc1,0.364 µM,
C[C@]12CC[C@@H]3c4ccc(O)cc4CC[C@H]3[C@@H]1CC[C@@H]2NS(=O)(=O)c1ccc(C(F)(F)F)cc1,0.073 µM,

Structure (SMILES),IC50 [2],further results
COc1cccc(S(=O)(=O)N[C@H]2CC[C@H]3[C@@H]4CCc5cc(O)ccc5[C@H]4CC[C@]23C)c1,0.193 µM,
C[C@]12CC[C@@H]3c4ccc(O)cc4CC[C@H]3[C@@H]1CC[C@@]2(O)Cc1ccc2ccccc2c1,0.12 µM,
CC(C)c1ccc(S(=O)(=O)N[C@H]2CC[C@H]3[C@@H]4CCc5cc(O)ccc5[C@H]4CC[C@]23C)cc1,0.062 µM,
C[C@]12CC[C@@H]3c4ccc(O)cc4CC[C@H]3[C@@H]1CC[C@@H]2NS(=O)(=O)c1ccc(Br)cc1,0.19 µM,
Cc1cccc(S(=O)(=O)N[C@H]2CC[C@H]3[C@@H]4CCc5cc(O)ccc5[C@H]4CC[C@]23C)c1,0.065 µM,
C[C@]12CC[C@@H]3c4ccc(O)cc4CC[C@H]3[C@@H]1CC[C@@H]2NS(=O)(=O)c1cccc(OC(F)(F)F)c1,0.074 µM,
Cc1ccc(CS(=O)(=O)N[C@H]2CC[C@H]3[C@@H]4CCc5cc(O)ccc5[C@H]4CC[C@]23C)cc1,0.261 µM,
C[C@]12CC[C@@H]3c4ccc(O)cc4CC[C@H]3[C@@H]1CC[C@@H]2NS(=O)(=O)c1cccc([N+](=O)[O-])c1,0.09 µM,
CCCCc1ccc(S(=O)(=O)N[C@H]2CC[C@H]3[C@@H]4CCc5cc(O)ccc5[C@H]4CC[C@]23C)cc1,0.026 µM,
CCCCCc1ccc(S(=O)(=O)N[C@H]2CC[C@H]3[C@@H]4CCc5cc(O)ccc5[C@H]4CC[C@]23C)cc1,0.051 µM,
C[C@]12CC[C@@H]3c4ccc(O)cc4CC[C@H]3[C@@H]1CC[C@@H]2NS(=O)(=O)c1ccc(Cl)cc1,0.271 µM,
C[C@]12CC[C@@H]3c4ccc(O)cc4CC[C@H]3[C@@H]1CC[C@@H]2NS(=O)(=O)c1cccc(Br)c1,0.025 µM,Ki [3]: 0.023 µM; Ki [4]: 0.023 µM
C[C@]12CC[C@@H]3c4ccc(O)cc4CC[C@H]3[C@@H]1CC[C@@]2(O)Cc1ccc(-c2ccccc2)cc1,0.035 µM,
C[C@]12CC[C@@H]3c4ccc(O)cc4CC[C@H]3[C@@H]1CC[C@@H]2NS(=O)(=O)c1cccc(C#N)c1,0.137 µM,
C[C@]12CC[C@@H]3c4ccc(O)cc4CC[C@H]3[C@@H]1CC[C@@]2(O)Cc1cccc(C(F)(F)F)c1,0.126 µM,
Cc1ccc(S(=O)(=O)N[C@@H]2CC[C@H]3[C@@H]4CCc5cc(O)ccc5[C@H]4CC[C@]23C)cc1,0.341 µM,
